The subject of assay [1] is HT-29. Nature of the assay: Protection against TNFalpha/SM-164 (TS)-induced apoptosis in human HT-29 cells assessed as increase in cell viability at 0.5 to 10 uM measured after 20 hrs by celltiter-glo luminescent cell viability assay. The settings on record: dose 0.5-10 µM. Type of assay: functional, cell-based. The essentials:
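HT-29 cells exposed to agent across concentrations, then TNF-α and Smac mimetic (TS) for 20 h. CellTiter-Glo viability, mean ± S.D. of three independent experiments.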
On the technique in general: In ATP-based viability assays light output follows the ATP content of the culture.

Assay [2] deals with Mus musculus. In words: Protection against TNFalpha-induced C57BL/6J mouse model of systemic inflammatory response syndrome assessed as reduction in hypothermia at 10 to 20 mg/kg, ig administered via gavage 2 hrs prior to TNFalpha stimulation and measured after 10 to 60 mins by electric thermometric method. Type of assay: functional, organism-based. The settings on record: dose 10-20 mg/kg, time 2-3 hrs. In short, it runs like this: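 Female C57BL/6J mice, fasted, n=11 per group. Agent at 10 or 20 mg/kg in 0.5% CMC-Na by gavage 2 h before i.v. mTNF-α (250 µg/kg). z-VAD-fmk i.p. 200 µg at −15 min and 75 µg at +1 h. Body temperature tracked, mean ± S.E.M.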

A further assay has as its system L929. In words: Anti-necroptotic activity in mouse L929 cells assessed as inhibition of TNFalpha/Z-VAD-fmk (TZ)-induced necroptosis by measuring increase in cell viability measured after 12 hrs by celltiter-glo luminescent cell viability assay. Type of assay: functional, cell-based. In short, it runs like this:
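Mouse L929 fibroblasts pretreated with test agent, then mouse TNF-α (20 ng/mL) plus z-VAD-fmk (20 μM). Incubation stated as 4 h in table footnote and 12 h in figure legend. CellTiter-Glo viability. EC50 ± SD from at least three independent repeats.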

In assay [3] the target is T1, Heat shock protein HSP90 (Homo sapiens) (UniProt P07900+P08238). Nature of the assay: Inhibition of HSP90 in TNFalpha/SM-164/Z-VAD-fmk (TSZ)-induced human HT-29 cells assessed as reduction in RIPK1 expression at 10 uM preincubated for 30 mins followed by TSZ stimulation and measured after 2 to 6 hrs by Western blot analysis. It is filed as cell-based. The settings on record: time 2-6.5 hrs. The essentials: (§1)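 HT-29 cells pretreated 30 min with agent (10 μM), then TSZ for the indicated times. Lysed in RIPA with protease and phosphatase inhibitors, BCA quantified. 30 μg protein run on SDS-PAGE and blotted to PVDF. Blocked in 5% BSA, primary antibodies 1:1000 overnight at 4 °C, secondary 1:8000 for 1 h at room temperature.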
(In general: In western blotting, separated proteins are transferred to a membrane and probed.)

Assay [4] deals with T1, Heat shock protein HSP90 (Homo sapiens). In words: Inhibition of HSP90 in TNFalpha/SM-164/Z-VAD-fmk (TSZ)-induced human HT-29 cells assessed as reduction in RIPK1-RIPK3 necrosome formation at 10 uM measured after 6 hrs by Western blot analysis. It is filed as cell-based. In short, it runs like this: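 HT-29 cells given agent (10 μM) or DMSO for 6 h under TSZ. Lysed in NP-40 buffer with PMSF, protease inhibitors, β-glycerophosphate, NaF and Na3VO4. Anti-RIPK1 immunoprecipitation overnight at 4 °C, protein A/G capture overnight. Eluates boiled in SDS buffer and resolved on 10% gels for immunoblot.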

For assay [5], the system named is Rattus norvegicus. In words: Neuroprotective activity in middle cerebral artery occlusion-induced Sprague-Dawley rat model of ischemia-reperfusion injury assessed as reduction in cerebral infarct volume at 100 mg/kg by TTC staining based microscopic analysis relative to control. Type of assay: functional. Also noted: scale not given: the % may be the effect or the level left. The essentials:
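Rats: left MCA blocked by monofilament via internal carotid under chloral hydrate (300 mg/kg i.p.), 2 h occlusion, 24 h reperfusion. Groups sham, vehicle, compound 100 mg/kg, nimodipine 1 mg/kg given orally beforehand. Brains cut in 2 mm coronal slices, TTC-stained; unstained area as percent of whole brain area; n = 6.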

In assay [6] the target is T1, Heat shock protein HSP90 (Homo sapiens). Nature of the assay: Inhibition of HSP90 in TNFalpha/SM-164/Z-VAD-fmk (TSZ)-induced human HT-29 cells assessed as increase in HSP70 expression at 10 uM by Western blot analysis. It is filed as cell-based. The settings on record: time 0.5-6 hrs.
Assay [7] concerns HT-29. In words: Anti-necroptotic activity in human HT-29 cells assessed as inhibition of TNFalpha/SM-164/Z-VAD-fmk (TSZ)-induced necroptosis by measuring increase in cell viability at 10 uM measured after 12 hrs in presence of RIPK3 inhibitor SZM630 by celltiter-glo luminescent cell viability assay. Type of assay: functional, cell-based. The essentials:
(§2)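 HT-29 cells exposed to test agent combined with a second necroptosis inhibitor, then stimulated with TSZ for 12 h to assess synergy. Viability read by CellTiter-Glo luminescence.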

Assay [8] relates to Rattus norvegicus. Nature of the assay: Neuroprotective activity in middle cerebral artery occlusion-induced Sprague-Dawley rat model of ischemia-reperfusion injury assessed as reversal of pathological change at 100 mg/kg by H and E staining based analysis. Type of assay: functional, organism-based. The essentials: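 Rats underwent 2 h MCA filament occlusion, then 24 h reperfusion, agent at 100 mg/kg. Animals perfused with saline and 4% paraformaldehyde. Brains paraffin-embedded and cut into 5 μm coronal sections. Hippocampus and cortex assessed by HE staining.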

Assay [9] has as its system Rattus norvegicus. Nature of the assay: Neuroprotective activity in middle cerebral artery occlusion-induced Sprague-Dawley rat model of ischemia-reperfusion injury assessed as neurological deficit score at 100 mg/kg (reference value: 3.71 +/- 0.45). It is filed as functional.
Assay [10] deals with HT-29. Nature of the assay: Anti-necroptotic activity in human HT-29 cells assessed as inhibition of TNFalpha/SM-164/Z-VAD-fmk (TSZ)-induced necroptosis by measuring increase in cell viability measured after 12 hrs by celltiter-glo luminescent cell viability assay. Type of assay: functional, cell-based. The essentials: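 HT-29 cells pretreated with test agent across a concentration range, then TNF-α (20 ng/mL), Smac mimetic (10 nM) and z-VAD-fmk (20 μM) for 12–16 h. CellTiter-Glo viability. EC50 ± SD from at least three independent experiments.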

Assay [11] has as its target T1, Heat shock protein HSP90 (Homo sapiens). In words: Inhibition of HSP90 in TNFalpha/SM-164/Z-VAD-fmk (TSZ)-induced human HT-29 cells assessed as reduction in MLKL expression at 10 uM preincubated for 30 mins followed by TSZ stimulation and measured after 2 to 6 hrs by Western blot analysis. It is filed as cell-based. The note with it: time 2-6.5 hrs. In short, it runs like this: as §1

In assay [12] the test system is HT-29. Nature of the assay: Anti-necroptotic activity in human HT-29 cells assessed as inhibition of TNFalpha/SM-164/Z-VAD-fmk (TSZ)-induced necroptosis by measuring increase in cell viability at 10 uM measured after 12 hrs in presence of MLKL inhibitor NSA by celltiter-glo luminescent cell viability assay. Type of assay: functional, cell-based. The essentials: as §2

Assay [13] addresses T1, Heat shock protein HSP90 (Homo sapiens). In words: Inhibition of HSP90 in TNFalpha/SM-164/Z-VAD-fmk (TSZ)-induced human HT-29 cells assessed as reduction in EGFR expression at 10 uM by Western blot analysis. It is filed as cell-based. The note with it: time 0.5-6 hrs.
The test system of assay [14] is Mus musculus. In words: Protection against TNFalpha-induced C57BL/6J mouse model of systemic inflammatory response syndrome assessed as reduction in IL1beta level at 20 mg/kg, ig administered via gavage 2 hrs prior to TNFalpha stimulation and measured after 6 hrs by ELISA. It is filed as functional, organism-based. The settings on record: time 8.0 hrs. The essentials:
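Female C57BL/6J mice, 6–8 weeks, fasted overnight, n=11 per group. Agent suspended in 0.5% CMC-Na, given by oral gavage 2 h before i.v. mTNF-α (250 µg/kg in PBS). z-VAD-fmk i.p. 200 µg 15 min before and 75 µg 1 h after. Serum IL-1β and IL-6 measured by ELISA at 6 h.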
For orientation: In an ELISA, binding on a coated surface is turned into a signal by an enzyme label.

Activity calls are given as the source filed them. No cut-off for these calls is given here.

A word on the EC50: it is the concentration that produces a half-maximal response.

For `CC1(C)CC[C@]2(C(=O)n3cnc(-c4cccnc4)c3)CC[C@]3(C)[C@H](C(=O)C=C4[C@@]5(C)C=C(C#N)C(=O)C(C)(C)[C@@H]5CC[C@]43C)[C@@H]2C1`, the outcome with HT-29 [1], in the assay with Mus musculus [2], with Rattus norvegicus [8] and with Mus musculus [14] was Active. The inhibition entry (in the assay on L929; in assay [6]; in the assay with HT-29 [10]; in assay [13]) was “Dose-dependent effect” throughout. Besides, the EC50 was found to be 860 nM in the assay on L929 (L929, 12 h) and 310 nM with HT-29 [10] (HT-29, 12 h). Moreover, the inhibition entry (in assay [3]; in [4]; in the assay on HT-29 [7]; in assay [11]; in the assay with HT-29 [12]) was “Active” in each case. For the same compound, the Activity in the assay on Rattus norvegicus [5] is 22.8%; in the assay on Rattus norvegicus [9] it was 2.72.

Source of the values: ChEMBL document CHEMBL4732104, “Discovery of bardoxolone derivatives as novel orally active necroptosis inhibitors” (Eur J Med Chem, 2021).
